{"source": "paper PMC9401512", "about": "(Clinical Cancer Research, 2021)", "key": {"[1]": {"test_system": "adults with ER-positive breast cancer", "experiment": "Dose-limiting toxicities in the first 28-day treatment cycle", "type": "in vivo, human"}, "[2]": {"test_system": "adults with ER-positive breast cancer", "experiment": "Adverse events, serious AEs, deaths, discontinuations", "type": "in vivo, human", "procedure,_shortened": "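Open-label phase I/Ib escalation in adults with ER-positive advanced breast cancer. Oral test compound was given once or twice daily, alone or with one of two partner agents, in continuous 28-day cycles. AEs were defined and graded per CTCAE v4.03. The safety set was treated participants with ≥1 valid postbaseline safety assessment. Fed/fasted data were pooled.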"}, "[3]": {"experiment": "LSZ102 clinical pharmacokinetics", "type": "in vivo, human"}, "[4]": {"test_system": "ER-positive breast cancer", "experiment": "Investigator-assessed clinical response", "type": "in vivo, human", "procedure,_shortened": "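Local investigator assessed response per RECIST v1.1 in all participants receiving ≥1 dose. ORR = confirmed CR+PR. CBR = CR+PR plus SD or non-CR/non-PD maintained ≥24 weeks. PFS was estimated by Kaplan–Meier. Data were grouped by total daily dose, pooling fed, fasted and food-independent dosing.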"}, "[5]": {"test_system": "ER protein", "experiment": "Paired biopsy ER protein by IHC", "type": "in vivo, human", "details": "cycle 1 day 15, single agent"}, "[6]": {"details": "cited from earlier work"}}, "note": "Marks after values point to notes of the source that are not given here."}
{"smiles": "CC(F)(F)c1cc(F)ccc1-c1sc2cc(O)ccc2c1Oc1ccc(/C=C/C(=O)O)cc1", "note": "[LSZ102]", "values": [{"measurement": "DLT: ALT increased, participants", "setting": "[1]; 450 mg QD", "value": "1^b"}, {"measurement": "DLT: AST increased, participants", "setting": "[1]; 450 mg QD", "value": "1^b"}, {"measurement": "DLT: Vomiting, participants", "setting": "[1]; 600 mg QD", "value": 1}, {"measurement": "DLT: Diarrhea, participants", "setting": "[1]; 900 mg QD", "value": 2}, {"measurement": "DLTs, participants", "setting": "[1]; first 28-day cycle, whole arm", "value": 5, "unit": "%"}, {"measurement": "Recommended dose for expansion: LSZ102 dose", "setting": "[1]; in vivo", "value": 450, "unit": "mg once daily"}, {"measurement": "Participants with ≥ 1 DLT, n (%)", "setting": "[1]; total daily dose 200 mg, QD (n = 4)", "value": "0 n (%)"}, {"measurement": "Participants with ≥ 1 DLT, n (%)", "setting": "[1]; total daily dose 400 mg, BID (n = 3)", "value": "0 n (%)"}, {"measurement": "Participants with ≥ 1 DLT, n (%)", "setting": "[1]; total daily dose 400 mg, QD (n = 6)", "value": "0 n (%)"}, {"measurement": "Participants with ≥ 1 DLT, n (%)", "setting": "[1]; total daily dose 450 mg, BID (n = 5)", "value": "0 n (%)"}, {"measurement": "Participants with ≥ 1 DLT, n (%)", "setting": "[1]; total daily dose 600 mg (n = 28), QD (n = 23)", "value": "1 (3.6) n (%)"}, {"measurement": "Participants with ≥ 1 DLT, n (%)", "setting": "[1]; total daily dose 600 mg, BID (n = 5)", "value": "0 n (%)"}, {"measurement": "Participants with ≥ 1 DLT, n (%)", "setting": "[1]; total daily dose 900 mg, QD (n = 6)", "value": "2 (33.3) n (%)"}, {"measurement": "Discontinuations from study treatment: Adverse event, n (%)", "setting": "[2]; in vivo", "value": "2 (2.6) n (%)"}, {"measurement": "Discontinuations from study treatment: Death, n (%)", "setting": "[2]; in vivo", "value": "0 n (%)"}, {"measurement": "Deaths on treatment or within 30 days from the last dose, number", "setting": "[2]; whole arm", "value": 5}, {"measurement": "Participants with treatment-related serious AEs, number", "setting": "[2]; whole arm", "value": 1}, {"measurement": "Time to Cmax", "setting": "[3]; discussion summary", "value": "approximately 2 hours"}, {"measurement": "Median time to maximum concentration (Cmax)", "setting": "[3]; fasted conditions", "value": "2 to 3", "unit": "h"}, {"measurement": "Discontinuations from study treatment: Progressive disease, n (%)", "setting": "[4]; human, in vivo", "value": "71 (91.0) n (%)"}, {"measurement": "Clinical benefit rate (CBR)", "setting": "[4]; whole arm", "value": 7.8, "unit": "%"}, {"measurement": "Objective response rate (ORR)", "setting": "[4]; whole arm", "value": 1.3, "unit": "%"}, {"measurement": "Biopsy ER H-score change from screening", "setting": "[5]", "value": "trend toward dose-dependent ER degradation"}, {"measurement": "Increase in LSZ102 exposure with a high-fat high-calorie meal", "setting": "[6]", "value": "~2", "unit": "fold"}]}
